According to ChEMBL document CHEMBL2321866 (J Med Chem, 2013):
The source made the active and inactive calls. The calls are words filed in the database; no cut-off is given here.

Legend:
[1] = target: T1, Cannabinoid receptor 2 (Homo sapiens, UniProt P34972); experiment: Displacement of [3H]CP-55,940 from CB2 receptor (unknown origin) after 1 hr by scintillation counting analysis
[2] = species: Homo sapiens; experiment: Selectivity index, ratio of Ki for CB1 receptor (unknown origin) to Ki for CB2 receptor (unknown origin)
[3] = target: Cannabinoid receptor 1 (Homo sapiens, UniProt P21554)
Cannabinoid receptor 1, sequence (P21554 whole entry): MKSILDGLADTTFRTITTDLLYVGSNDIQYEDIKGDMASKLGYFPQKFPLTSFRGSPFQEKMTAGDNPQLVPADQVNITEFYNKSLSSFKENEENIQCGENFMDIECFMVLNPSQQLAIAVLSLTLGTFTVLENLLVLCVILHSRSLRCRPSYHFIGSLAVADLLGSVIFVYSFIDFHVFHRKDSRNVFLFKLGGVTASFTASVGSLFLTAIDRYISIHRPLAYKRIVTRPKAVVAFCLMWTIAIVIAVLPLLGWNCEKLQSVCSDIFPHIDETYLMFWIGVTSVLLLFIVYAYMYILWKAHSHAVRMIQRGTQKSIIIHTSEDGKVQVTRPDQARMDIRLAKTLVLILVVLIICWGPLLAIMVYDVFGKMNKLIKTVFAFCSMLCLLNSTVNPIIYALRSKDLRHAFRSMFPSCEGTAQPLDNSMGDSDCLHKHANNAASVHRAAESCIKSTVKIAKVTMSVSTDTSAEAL

[4] = test system: RAW264.7; experiment: Cytotoxicity against mouse RAW264.7 cells assessed as cell viability at […] after 3 days by MTT assay; format: cell-based; details: raw264.7, 72 h
[5] = test system: RAW264.7; experiment: Inhibition of RANKL-induced osteoclastogenesis in mouse RAW264.7 cells at 10 uM after 5 days by TRAP assay relative to control; format: functional; details: RAW264.7, 120 h
Procedure, shortened: (§1)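 RAW 264.7 murine monocytic cells were seeded at 3 × 10^3 per well and cultured 24 h in αMEM with 10% FBS. Medium was then replaced with the same medium containing RANKL (15 ng/mL) plus test compound. […] Mean of three experiments, each in triplicate.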

[6] = test system: RAW264.7; experiment: Inhibition of RANKL-induced osteoclastogenesis in mouse RAW264.7 cells after 5 days by TRAP assay; format: functional, cell-based
Procedure, shortened: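 RAW 264.7 cells, 3×10^3 per well, grown 24 h in αMEM/10% FBS, then switched to medium with RANKL (15 ng/mL) plus compound (0.1–10 µM). After 5 days cells fixed and TRAP-stained; TRAP+ cells with more than three nuclei scored as osteoclasts. Mean of three experiments in triplicate.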

[7] = target: T1, Cannabinoid receptor 2; experiment: Inverse agonist activity at human CB2 receptor expressed in CHO cells assessed as increase in forskolin-induced cAMP production after 45 mins in presence of phosphodiesterase inhibitor RO20-1724; format: functional, cell-based
[8] = test system: RAW264.7; experiment: Cytotoxicity against mouse RAW264.7 cells assessed as cell viability at 5 uM after 3 days by MTT assay; format: cell-based; details: raw264.7, 72 h
Procedure, shortened: (§2)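 Survival measured by MTT and expressed as percent of vehicle control. Mean ± S.E.M. of experiments run in triplicate.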

[9] = test system: RAW264.7; experiment: Cytotoxicity against mouse RAW264.7 cells assessed as cell viability at 2.5 uM after 3 days by MTT assay relative to vehicle-treated control; format: cell-based; details: raw264.7, 72 h; procedure, shortened: as §2
[10] = test system: RAW264.7; experiment: Cytotoxicity against mouse RAW264.7 cells assessed as cell viability at 5 to 10 uM after 3 days by MTT assay; format: cell-based; details: raw264.7, 72 h; procedure, shortened: as §2
[11] = test system: RAW264.7; experiment: Inhibition of RANKL-induced osteoclastogenesis in mouse RAW264.7 cells at 1 uM after 5 days by TRAP assay relative to control; format: functional; procedure, shortened: as §1
[12] = test system: RAW264.7; experiment: Inhibition of RANKL-induced osteoclastogenesis in mouse RAW264.7 cells at 0.1 uM after 5 days by TRAP assay relative to control; format: functional; details: RAW264.7, 120 h; procedure, shortened: as §1

T1 sequence (P34972 whole entry): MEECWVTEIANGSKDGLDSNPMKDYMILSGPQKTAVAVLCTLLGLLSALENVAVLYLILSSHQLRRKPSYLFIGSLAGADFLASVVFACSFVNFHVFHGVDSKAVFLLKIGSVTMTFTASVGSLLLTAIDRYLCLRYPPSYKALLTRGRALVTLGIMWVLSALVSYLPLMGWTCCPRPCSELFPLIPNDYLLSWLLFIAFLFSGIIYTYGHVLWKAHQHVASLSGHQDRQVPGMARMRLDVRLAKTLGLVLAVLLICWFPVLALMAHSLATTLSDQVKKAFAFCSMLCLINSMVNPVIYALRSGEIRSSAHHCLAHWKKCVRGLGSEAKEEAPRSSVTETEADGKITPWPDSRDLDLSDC

CCN(CC)c1ccc(CN(c2ccc(Cl)cc2)S(=O)(=O)c2ccc(Cl)cc2)cc1
Ki ([1]; read-out: Ki): 36 nM
Ratio Ki [2]: 183

CCN(CC)c1ccc(CN([C@]23C[C@H]4C[C@H](C[C@H](C4)C2)C3)S(=O)(=O)c2ccccc2)cc1
Ki ([1]; read-out: Ki): 84 nM
Ki [3]: 11000 nM
Ratio Ki [2]: 130

CCN(CC)c1ccc(CN(c2ccc(C)cc2)S(=O)(=O)c2cccc(C)c2)cc1
Ki ([1]; read-out: Ki): 5.8 nM
Ratio Ki [2]: 37

CCN(CC)c1ccc(CN(c2ccc(Cl)cc2)S(=O)(=O)c2ccc(C)cc2)cc1
Ki ([1]; read-out: Ki): 37 nM
Ratio Ki [2]: 3.7

CCCCCCCN(Cc1ccc(N(CC)CC)cc1)S(=O)(=O)c1ccc(Cl)cc1
Ki ([1]; read-out: Ki): 6740 nM

CCN(CC)c1ccc(CN([C@]23C[C@H]4C[C@H](C[C@H](C4)C2)C3)S(=O)(=O)c2cccc(C)c2)cc1
Activity [4]: Non-toxic
inhibition at 10 µM [5]: > 95%
Ki ([1]; read-out: Ki): 19 nM
Ki [3]: 8220 nM
inhibition [6]: Dose-dependent effect

CCN(CC)c1ccc(CN([C@]23C[C@H]4C[C@H](C[C@H](C4)C2)C3)S(=O)(=O)c2ccc(F)cc2)cc1
EC50 [7]: 268 nM
Ki ([1]; read-out: Ki): 25 nM
Ki [3]: 4270 nM

CCN(CC)c1ccc(CN(c2ccc(C)cc2)S(=O)(=O)c2ccc(F)cc2)cc1
Ki ([1]; read-out: Ki): 5.6 nM
Ratio Ki [2]: 153

CCCCCCCN(Cc1ccc(N(CC)CC)cc1)C(=O)Cc1ccc(Cl)cc1
Ki ([1]; read-out: Ki): 696 nM

CCCCCCCN(Cc1ccc(N(CC)CC)cc1)S(=O)(=O)c1cccc(C)c1
Ki ([1]; read-out: Ki): 2300 nM

CCN(CC)c1ccc(CN(c2ccc(Cl)cc2)S(=O)(=O)c2ccc(F)cc2)cc1
Ki ([1]; read-out: Ki): 73 nM
Ratio Ki [2]: 15

CCCCCCCC(=O)N(Cc1ccc(N(CC)CC)cc1)[C@]12C[C@H]3C[C@H](C[C@H](C3)C1)C2
Ki ([1]; read-out: Ki): 638 nM

CCN(CC)c1ccc(CN([C@]23C[C@H]4C[C@H](C[C@H](C4)C2)C3)S(=O)(=O)c2ccc(Cl)cc2)cc1
Ki ([1]; read-out: Ki): 173 nM
Ki [3]: 2030 nM
Ratio Ki [2]: 11

CCN(CC)c1ccc(CN(C(=O)Cc2ccc(Cl)cc2)[C@]23C[C@H]4C[C@H](C[C@H](C4)C2)C3)cc1
Ki [3]: > 20000 nM

CCCCCCCN(Cc1ccc(N(CC)CC)cc1)C(=O)Cc1ccccc1
Ki ([1]; read-out: Ki): 1310 nM

CCN(CC)c1ccc(CN([C@]23C[C@H]4C[C@H](C[C@H](C4)C2)C3)S(=O)(=O)c2ccc(C)cc2)cc1
Ki [3]: > 20000 nM

CCN(CC)c1ccc(CN(c2ccc(C)cc2)S(=O)(=O)c2ccc(C(C)C)cc2)cc1
Ki ([1]; read-out: Ki): 4.3 nM
Ratio Ki [2]: 782

CCN(CC)c1ccc(CN(C(=O)C2CCCCC2)[C@]23C[C@H]4C[C@H](C[C@H](C4)C2)C3)cc1
Ki ([1]; read-out: Ki): 35 nM
Ki [3]: > 20000 nM
Ratio Ki [2]: > 571

CCN(CC)c1ccc(CN(c2ccc(C)cc2)S(=O)(=O)c2ccccc2)cc1
EC50 [7]: 609 nM
Ki ([1]; read-out: Ki): 3.4 nM
Ratio Ki [2]: 151

CCCCCCCN(Cc1ccc(N(CC)CC)cc1)C(=O)c1ccc(N(C)C)cc1
Ki ([1]; read-out: Ki): 1280 nM

CCN(CC)c1ccc(CN(C(=O)C2CCCCC2)c2ccc(C)cc2)cc1
Ki ([1]; read-out: Ki): 222 nM
Ratio Ki [2]: 0.9

CCN(CC)c1ccc(CN(C(=O)Cc2ccccc2)[C@]23C[C@H]4C[C@H](C[C@H](C4)C2)C3)cc1
Ki ([1]; read-out: Ki): 38 nM
Ki [3]: > 20000 nM
Ratio Ki [2]: > 333

CCN(CC)c1ccc(CN(c2ccc(C)cc2)S(=O)(=O)c2ccc(OC)cc2)cc1
Activity [8]: Toxic
Activity [9]: Non-toxic
inhibition at 10 µM [5]: 100%
EC50 [7]: 42.7 nM
Ki ([1]; read-out: Ki): 0.5 nM
Ratio Ki [2]: 2590
Activity [10]: Toxic
inhibition at 1 µM ([11]; RAW264.7, 120 h): 97%
inhibition at 0.1 µM [12]: 46%
inhibition [6]: Dose-dependent effect

CCN(CC)c1ccc(CN(c2ccc(C)cc2)S(=O)(=O)c2ccc(Cl)cc2)cc1
Ki ([1]; read-out: Ki): 3 nM

CCCCCCCN(Cc1ccc(N(CC)CC)cc1)S(=O)(=O)c1ccc(OC)cc1
Ki ([1]; read-out: Ki): 5190 nM

CCN(CC)c1ccc(CN(C(=O)Cc2ccccc2)c2ccc(C)cc2)cc1
Ki ([1]; read-out: Ki): 72 nM
Ki [3]: > 20000 nM
Ratio Ki [2]: > 277

CCN(CC)c1ccc(CN(c2ccc(Cl)cc2)S(=O)(=O)c2cccc(C)c2)cc1
Ki ([1]; read-out: Ki): 2.8 nM

CCN(CC)c1ccc(CN([C@]23C[C@H]4C[C@H](C[C@H](C4)C2)C3)S(=O)(=O)c2ccc(C(C)C)cc2)cc1
Ki ([1]; read-out: Ki): 457 nM

CCCCCCCN(Cc1ccc(N(CC)CC)cc1)S(=O)(=O)c1ccc(C(C)C)cc1
Ki ([1]; read-out: Ki): 13000 nM

CCCCCCCN(Cc1ccc(N(CC)CC)cc1)S(=O)(=O)CCCC
Ki ([1]; read-out: pKi (converted)): 697 nM

CCCCCCCN(Cc1ccc(N(CC)CC)cc1)S(=O)(=O)Cc1ccccc1
Ki ([1]; read-out: Ki): 273 nM

CCN(CC)c1ccc(CN(c2ccc(C)cc2)S(=O)(=O)c2ccc(C)cc2)cc1
Ki ([1]; read-out: Ki): 5.4 nM

CCN(CC)c1ccc(CNc2ccc(Cl)cc2)cc1
Ki ([1]; read-out: Ki): 6740 nM

CCCCCCCN(Cc1ccc(N(CC)CC)cc1)C(=O)C1CCCCC1
Ki ([1]; read-out: Ki): 212 nM

CCN(CC)c1ccc(CN(C(=O)Cc2ccc(Cl)cc2)c2ccc(C)cc2)cc1
Ki ([1]; read-out: Ki): 107 nM
Ratio Ki [2]: 29

CCCCCCCC(=O)N(CCCCCCC)Cc1ccc(N(CC)CC)cc1
Ki ([1]; read-out: Ki): > 20000 nM

CCN(CC)c1ccc(CN(C(=O)C2CCCCC2)c2ccc(Cl)cc2)cc1
Ki ([1]; read-out: Ki): 164 nM
Ki [3]: > 20000 nM
Ratio Ki [2]: 121

CCN(CC)c1ccc(CN(c2ccc(Cl)cc2)S(=O)(=O)c2ccc(C(C)C)cc2)cc1
Ki ([1]; read-out: Ki): 222 nM

CCN(CC)c1ccc(CN(c2ccc(Cl)cc2)S(=O)(=O)c2ccc(OC)cc2)cc1
Activity [8]: Toxic
Activity [9]: Non-toxic
Activity [4]: Non-toxic
inhibition at 10 µM [5]: > 95%
EC50 [7]: 16.4 nM
Ki ([1]; read-out: Ki): 14 nM
Ki [3]: > 20000 nM
Ratio Ki [2]: > 1430
Activity [10]: Toxic
inhibition [11]: Active
inhibition [6]: Dose-dependent effect

Cc1ccc(S(=O)(=O)N(CCc2ccc(Cl)cc2)S(=O)(=O)c2ccc(C)cc2)cc1
Ki ([1]; read-out: Ki): 192 nM
Ratio Ki [2]: 26

CCCCCCCN(Cc1ccc(N(CC)CC)cc1)S(=O)(=O)c1ccc(OC(C)C)cc1
Ki ([1]; read-out: Ki): > 20000 nM

CCN(CC)c1ccc(CN([C@]23C[C@H]4C[C@H](C[C@H](C4)C2)C3)S(=O)(=O)c2ccc(OC)cc2)cc1
Ki ([1]; read-out: Ki): 137 nM

CCN(CC)c1ccc(CN[C@]23C[C@H]4C[C@H](C[C@H](C4)C2)C3)cc1
Ki ([1]; read-out: Ki): 20000 nM

CCCCCCCN(Cc1ccc(N(CC)CC)cc1)S(=O)(=O)c1ccc(F)cc1
Ki ([1]; read-out: Ki): 1100 nM

CCN(CC)c1ccc(CN(C(=O)Cc2ccc(Cl)cc2)c2ccc(Cl)cc2)cc1
Ki ([1]; read-out: Ki): 136 nM
Ratio Ki [2]: 147
